The values below come from ChEMBL document CHEMBL4619807, “Exploration of Alternative Scaffolds for P2Y14 Receptor Antagonists Containing a Biaryl Core” (J Med Chem, 2020).

In data set [1] the target is T1, P2Y purinoceptor 14 (Mus musculus, UniProt Q9ESG6).
T1 sequence (Q9ESG6 whole entry): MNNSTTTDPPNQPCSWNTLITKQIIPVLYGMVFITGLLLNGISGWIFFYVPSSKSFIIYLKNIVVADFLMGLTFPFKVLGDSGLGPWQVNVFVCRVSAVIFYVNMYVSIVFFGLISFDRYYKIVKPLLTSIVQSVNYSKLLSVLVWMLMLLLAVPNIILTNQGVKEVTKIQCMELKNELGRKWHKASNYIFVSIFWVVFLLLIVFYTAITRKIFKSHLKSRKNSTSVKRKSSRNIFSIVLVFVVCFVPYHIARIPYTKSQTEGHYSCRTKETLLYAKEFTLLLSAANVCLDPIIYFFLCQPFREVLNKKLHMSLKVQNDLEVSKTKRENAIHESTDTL
Nature of the data set: Inhibition of MRS4174 binding to mouse P2Y14R expressed in HEK293 cells pre-incubated for 30 mins before MRS4174 addition and further incubated for 30 mins by flow cytomtery based competitive fluorescence assay. The format is cell-based. The procedure, abridged: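 Competitive whole-cell binding in HEK293 cells stably expressing N-terminally HA-tagged mouse P2Y14R, grown in a 24-well plate to 80–90% confluency. Antagonist given at 1 nM–100 μM in serum-containing EMEM for 30 min at 37 °C, then tracer added at 20 nM final for 30 min.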

Data set [2] can be described thus: Solubility in 10% DMSO in water. Particulars: buffer. It is filed as physicochemical. The procedure, abridged:
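Compound dissolved in DMSO without basification, then diluted with water to 10% DMSO at 1 mg/mL. Solubility was judged by the absence of precipitation on dilution.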

Data set [3] is described as follows: Aqueous solubility at pH 7.4 by pION method. Conditions: aqueous, read-out: solubility. The format is physicochemical. In a few lines: (§1)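 Equilibrium aqueous solubility measured by the pION method at pH 4.0 and at pH 7.4, in μg/mL; mean ± SD.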
The nature of data set [4]: Aqueous solubility at pH 4 by pION method. Particulars: aqueous, read-out: solubility. It is filed as physicochemical. In a few lines: as §1
The nature of data set [5]: Lipophilicity, change in Constant K of the compound by RP-HPLC analysis relative to PPTN. The format is physicochemical. The procedure, abridged: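 Lipophilicity taken from reversed-phase HPLC retention time on a C18 column. Elution used a 20 min gradient of 10 to 100% acetonitrile in 10 mM triethylammonium acetate. Reported as Δk against the reference antagonist.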

Data set [6] in a line: Bioavailability in rat at 1 to 10 mg/kg, ip. Particulars: in vivo. It is filed as ADME, organism-based. In a few lines:
(§2)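 Rats dosed intraperitoneally at 1, 3 and 10 mg/kg and intravenously at 0.5 mg/kg. Solubilizing vehicle was aqueous DMSO. Plasma concentrations followed over time up to 12 h. Bioavailability derived from ip exposure relative to the iv dose.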

Data set [7] can be described thus: Cmax in rat at 10 mg/kg, ip after 3 to 4 hrs. Set-up: dose 10 mg/kg, route intraperitoneal. Conditions: in vivo. It is filed as ADME, organism-based. The procedure, abridged: as §2
Data set [8] can be described thus: Tmax in rat at 10 mg/kg, ip. It is filed as ADME, organism-based. Particulars: in vivo. The procedure, abridged: as §2
Data set [9] in a line: Drug level in rat at 10 mg/kg, ip after 12 hrs. It is filed as ADME, organism-based. Conditions: in vivo. In a few lines:
as §2

Data set [10] in a line: Plasma concentration in rat at 1 mg/kg, ip after 2 hrs. The format is ADME, organism-based. In a few lines: as §2
Data set [11] in a line: Plasma concentration in rat at 1 mg/kg, ip after 4 hrs. The format is ADME, organism-based. The procedure, abridged: as §2
Data set [12] in a line: Half life in rat at 1 mg/kg, ip. Conditions: in vivo. The format is ADME, organism-based.
The subject of data set [13] is HepG2. In words: Toxicity in human HepG2 cells. It is filed as cell-based.
Data set [14] concerns Mus musculus. In words: Antiasthmatic activity in Aspergillus oryzae protease-mediated C57BL/6J mouse model of allergic asthma assessed as reduction in eosinophil infiltration in bronchoalveolar lavage fluid at 10 mg/kg, ip dosed 30 mins before OVA aerosol challenge and measured 2 days post-challenge by cell differential count assay. It is filed as functional, organism-based.

Data set [15] can be described thus: Stability in human plasma assessed as compound remaining level at 120 mins. The format is ADME, cell-free. Particulars: 2 h.
A short description of data set [16]: Stability in mouse plasma assessed as compound remaining level at 120 mins. Particulars: 2 h. It is filed as ADME, cell-free.
The nature of data set [17]: Half life in mouse liver microsomes. The format is ADME, Microsome. (In general: Microsomes from liver hold many membrane-bound enzymes, among them those of drug oxidation.)
Data set [18] in a line: Half life in rat liver microsomes. It is filed as ADME, Microsome.
Data set [19] is described as follows: Half life in human liver microsomes. The format is ADME, Microsome.
The nature of data set [20]: Half life in rat at 0.5 mg/kg, iv. It is filed as ADME, organism-based. Particulars: in vivo.
The target in data set [21] is T2, P2Y purinoceptor 14 (Homo sapiens, UniProt Q15391).
T2 sequence (Q15391 whole entry): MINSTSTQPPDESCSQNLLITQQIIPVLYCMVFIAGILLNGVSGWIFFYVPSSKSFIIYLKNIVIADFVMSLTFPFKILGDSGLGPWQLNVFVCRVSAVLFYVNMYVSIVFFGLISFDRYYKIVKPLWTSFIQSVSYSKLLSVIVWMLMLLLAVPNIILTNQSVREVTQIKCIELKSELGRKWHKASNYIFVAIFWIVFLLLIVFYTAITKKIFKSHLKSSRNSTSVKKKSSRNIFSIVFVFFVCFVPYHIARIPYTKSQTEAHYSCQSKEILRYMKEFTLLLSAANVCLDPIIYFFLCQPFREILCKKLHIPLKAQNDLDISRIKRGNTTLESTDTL
In words: cell-based.

The target in data set [22] is T2, P2Y purinoceptor 14. Nature of the data set: cell-based. This is another data set of the same source.
The target of data set [23] is T2, P2Y purinoceptor 14. In words: cell-based. This is another data set of the same source.

≈ marks a conversion by molar mass, not a printed value. Calls of active or inactive are those of the source. No cut-off for these calls is given here.

As usually defined, the IC50 is the midpoint of a concentration-inhibition curve. One may read the solubility as how much of the substance goes into solution per volume. As a reminder, the bioavailability is dose-corrected exposure relative to a reference, in per cent. Low readings indicate little systemic uptake, high ones much systemic uptake. In general, Cmax refers to the highest concentration seen after dosing. In general, Tmax refers to the time at which the peak concentration occurs. The term half-life denotes the time in which the quantity being followed falls by half. A high value points to slow loss. `O=C(O)c1cc(-c2ccc(C34CCN(CC3)CC4)cc2)c2ccc(-c3ccc(C(F)(F)F)cc3)cc2c1`: the IC50 in data set [1] is 0.0214 µM; in data set [13], greater than 20 µM; in data set [21], 0.0381 µM; in data set [22] it was 0.057 µM; in data set [23], 0.0845 µM. In addition, the solubility in [2] was 1000 µg/mL (≈ 1990 µM); in data set [3] it was 0.44 to 0.55 µg/mL (≈ 0.877 to 1.1 µM); in data set [4], 1.5 to 14.3 µg/mL (≈ 2.99 to 28.5 µM). Besides, the “fold change (FC)” value in data set [5] was 1.24. Also, the bioavailability in data set [6] was 100%. The concentration in data set [7] peaked (Cmax) at 900 ng/mL. Besides, the time to peak (Tmax) in data set [8] fell in the range of 3 to 4 h. In data set [9], this molecule displayed a Drug uptake of 200 to 400 ng/kg. The concentration at 2 h in data set [10] is 165 nM. This molecule also showed a concentration at 4 h in [11] of 292 nM. Besides, the half-life is 5.1 h in data set [12] and 3.46 h in data set [20]. In addition, the result in data set [14] was Active. Besides, the Stability in [15] and in data set [16] was 100% in each case. Also, the t1/2 is 1.12 h in data set [17], 1.33 h in data set [18] and greater than 4 h in [19].
